Test results as given in ChEMBL document CHEMBL1137728, “Synthesis of novel thiazolone-based compounds containing pyrazoline moiety and evaluation of their anticancer activity” (2009).

What was measured:
Type in all cases: functional
HT-29 = assay: Growth inhibition of human HT-29 cells after 48 hrs by SRB assay; conditions: HT-29, 48 h
Outline: (§1)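 NCI five-dose screen across about 60 human tumour cell lines, at 10-fold dilutions from 10^-4 to 10^-8 M with 48 h continuous exposure, read by SRB. Percent growth used time-zero, untreated control and treated absorbances. GI50 was the concentration giving 50% lower net protein increase than controls. Values beyond the tested range were reported as more or less than the maximum or minimum concentration.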

SK-MEL-28 = assay: Growth inhibition of human SK-MEL-28 cells after 48 hrs by SRB assay; conditions: SK-MEL-28, 48 h; outline: as §1
[1] = Growth inhibition of human […] cells after 48 hrs by SRB assay; conditions: for TGI: read-out: pTGI (converted); outline: as §1
UACC-62 = assay: Growth inhibition of human UACC62 cells after 48 hrs by SRB assay; conditions: UACC-62, 48 h; outline: as §1
SNB-75 = assay: Growth inhibition of human SNB75 cells after 48 hrs by SRB assay; conditions: SNB-75, 48 h; for TGI: read-out: pTGI (converted); outline: as §1
[2] = Anticancer activity against human NCI60 cells assessed as cell growth at 10 uM after 48 hrs by SRB assay; conditions: NCI60, 48 h, read-out: Activity
Outline: (§2)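 US NCI one-dose screen across about 60 human tumour cell lines. A single concentration of 10^-5 M was applied with 48 h continuous exposure. The end point was sulforhodamine B protein staining, read spectrophotometrically. Results are given as percent growth of treated cells relative to untreated controls.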

HL-60(TB) = assay: Growth inhibition of human HL-60(TB) cells after 48 hrs by SRB assay; conditions: HL-60, 48 h
Outline: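 Five-dose NCI-60 assay at 10-fold dilutions, 10^-4 to 10^-8 M, 48 h continuous exposure; SRB protein staining. Absorbance at time zero, untreated control and each concentration gives percent growth. GI50 is the concentration giving 50% lower net protein increase than controls. Values beyond the range tested are reported as above or below the extreme concentration.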

SK-MEL-5 [3] = assay: Growth inhibition of human SK-MEL-5 cells after 48 hrs by SRB assay; conditions: SK-MEL-5, 48 h; for TGI: read-out: pTGI (converted); outline: as §1
SK-MEL-5 [4] = assay: Anticancer activity against human SK-MEL-5 cells assessed as cell growth at 10 uM after 48 hrs by SRB assay; conditions: SK-MEL-5, 48 h, read-out: Activity; outline: as §2
LOX IMVI = assay: Growth inhibition of human LOXIMVI cells after 48 hrs by SRB assay; conditions: for TGI: read-out: pTGI (converted); outline: as §1
MOLT-4 [5] = assay: Anticancer activity against human MOLT4 cells assessed as cell growth at 10 uM after 48 hrs by SRB assay; conditions: MOLT-4, 48 h, read-out: Activity; outline: as §2
CCRF-CEM [6] = assay: Anticancer activity against human CCRF-CEM cells assessed as cell growth at 10 uM after 48 hrs by SRB assay; conditions: read-out: Activity; outline: as §2
DU-145 [7] = assay: Growth inhibition of human DU145 cells after 48 hrs by SRB assay; conditions: DU-145, 48 h; outline: as §1
SN12C = assay: Growth inhibition of human SN12C cells after 48 hrs by SRB assay; outline: as §1
KM12 = assay: Growth inhibition of human KM12 cells after 48 hrs by SRB assay; conditions: KM12, 48 h; outline: as §1
UO-31 = assay: Growth inhibition of human UO31 cells after 48 hrs by SRB assay; conditions: UO-31, 48 h; outline: as §1
MDA-MB-435 = assay: Growth inhibition of human MDA-MB-435 cells after 48 hrs by SRB assay; conditions: MDA-MB-435, 48 h; outline: as §1
Malme-3M = assay: Growth inhibition of human MALME-3M cells after 48 hrs by SRB assay; outline: as §1
DU-145 [8] = assay: Anticancer activity against human DU145 cells assessed as cell growth at 10 uM after 48 hrs by SRB assay; conditions: DU-145, 48 h, read-out: Activity; outline: as §2
TK-10 = assay: Growth inhibition of human TK10 cells after 48 hrs by SRB assay; conditions: TK-10, 48 h; outline: as §1
ACHN = assay: Growth inhibition of human ACHN cells after 48 hrs by SRB assay; outline: as §1
HCT-15 = assay: Growth inhibition of human HCT15 cells after 48 hrs by SRB assay; conditions: HCT-15, 48 h; outline: as §1
CAKI-1 = assay: Growth inhibition of human Caki1 cells after 48 hrs by SRB assay; conditions: CAKI-1, 48 h; outline: as §1
OVCAR-3 = assay: Growth inhibition of human OVCAR-3 cells after 48 hrs by SRB assay; conditions: OVCAR-3, 48 h; outline: as §1
MDA-MB-231 = assay: Growth inhibition of human MDA-MB-231 cells after 48 hrs by SRB assay; conditions: MDA-MB-231, 48 h; outline: as §1
MOLT-4 [9] = assay: Growth inhibition of human MOLT4 cells after 48 hrs by SRB assay; conditions: MOLT-4, 48 h; outline: as §1
NCI-H460 = assay: Growth inhibition of human NCI-H460 cells after 48 hrs by SRB assay; conditions: NCI-H460, 48 h, read-out: pTGI (converted); outline: as §1
[10] = Growth inhibition of human Hs 578T cells after 48 hrs by SRB assay; outline: as §1
U-251 = assay: Growth inhibition of human U251 cells after 48 hrs by SRB assay; conditions: U-251, 48 h; outline: as §1
HOP-62 = assay: Growth inhibition of human HOP62 cells after 48 hrs by SRB assay; conditions: HOP-62, 48 h; outline: as §1
HCT-116 = assay: Growth inhibition of human HCT116 cells after 48 hrs by SRB assay; conditions: HCT-116, 48 h; outline: as §1
SNB-19 = assay: Growth inhibition of human SNB19 cells after 48 hrs by SRB assay; conditions: SNB-19, 48 h; outline: as §1
T47D = assay: Growth inhibition of human T47D cells after 48 hrs by SRB assay; outline: as §1
CCRF-CEM [11] = assay: Growth inhibition of human CCRF-CEM cells after 48 hrs by SRB assay; outline: as §1
SF-268 = assay: Growth inhibition of human SF268 cells after 48 hrs by SRB assay; conditions: SF-268, 48 h; outline: as §1
MCF7 = assay: Growth inhibition of human MCF7 cells after 48 hrs by SRB assay; conditions: MCF7, 48 h; outline: as §1
IGROV-1 = assay: Growth inhibition of human IGROV1 cells after 48 hrs by SRB assay; conditions: IGROV-1, 48 h; outline: as §1

## O=C1N=C(N2N=C(c3ccccc3)CC2c2ccccc2O)/C(=C/c2ccc(O)cc2)S1 (stereo not drawn)
HT-29
  GI50: 1910 nM
SK-MEL-28
  GI50: 1780 nM
[1]
  GI50: 1860 nM
  TGI: 4470 nM
UACC-62
  GI50: 1700 nM
UACC-62; read-out: pTGI (converted)
  TGI: 3310 nM
SNB-75
  GI50: 1950 nM
  TGI: 5250 nM
[2]
  growth at 10 µM: 1.13%
HL-60(TB)
  GI50: 1660 nM
HL-60(TB); read-out: pTGI (converted)
  TGI: 4900 nM
SK-MEL-5 [3]
  GI50: 1700 nM
  TGI: 3310 nM
SK-MEL-5 [4]
  growth at 10 µM: -96.3%

## O=C1N=C(N2N=C(c3ccccc3)CC2c2ccccc2O)/C(=C/c2ccc(Cl)cc2)S1 (stereo not drawn)
LOX IMVI
  GI50: 1860 nM
  TGI: 3550 nM

## O=C1CSC(N2N=C(c3ccccc3)CC2c2ccccc2O)=N1 (stereo not drawn)
MOLT-4 [5]
  growth at 10 µM: -61.5%
[2]
  growth at 10 µM: 101%

## O=C1N=C(N2N=C(c3ccccc3)CC2c2ccccc2O)CS1 (stereo not drawn)
[2]
  growth at 10 µM: 83.6%
CCRF-CEM [6]
  growth at 10 µM: -5.39%

## COc1cc(/C=C2/SC(N3N=C(c4ccccc4)CC3c3ccccc3O)=NC2=O)cc(OC)c1O (stereo not drawn)
DU-145 [7]
  GI50: 1550 nM
DU-145 [7]; read-out: pTGI (converted)
  TGI: 3090 nM
SN12C
  GI50: 1580 nM
SN12C; read-out: pTGI (converted)
  TGI: 4900 nM
HT-29
  GI50: 427 nM
HT-29; read-out: pTGI (converted)
  TGI: 2820 nM
KM12
  GI50: 1820 nM
KM12; read-out: pTGI (converted)
  TGI: 3630 nM
UO-31
  GI50: 1910 nM
UO-31; read-out: pTGI (converted)
  TGI: 4270 nM
LOX IMVI
  GI50: 1550 nM
  TGI: 2950 nM
MDA-MB-435
  GI50: 1820 nM
MDA-MB-435; read-out: pTGI (converted)
  TGI: 3630 nM
[1]
  GI50: 1700 nM
  TGI: 6920 nM
Malme-3M
  GI50: 2000 nM
Malme-3M; read-out: pTGI (converted)
  TGI: 4900 nM
SNB-75
  GI50: 1740 nM
  TGI: 4270 nM
DU-145 [8]
  growth at 10 µM: -57%
TK-10
  GI50: 1780 nM
TK-10; read-out: pTGI (converted)
  TGI: 3980 nM
ACHN
  GI50: 1170 nM
ACHN; read-out: pTGI (converted)
  TGI: 10200 nM
HCT-15
  GI50: 1230 nM
HCT-15; read-out: pTGI (converted)
  TGI: 2690 nM
CAKI-1
  GI50: 1020 nM
CAKI-1; read-out: pTGI (converted)
  TGI: 3240 nM
OVCAR-3
  GI50: 1410 nM
OVCAR-3; read-out: pTGI (converted)
  TGI: 2820 nM
[2]
  growth at 10 µM: 42.6%
MDA-MB-231
  GI50: 1450 nM
MDA-MB-231; read-out: pTGI (converted)
  TGI: 3020 nM
MOLT-4 [9]
  GI50: 1700 nM
NCI-H460
  TGI: 3310 nM
[10]
  GI50: 1380 nM
[10]; read-out: pTGI (converted)
  TGI: 3720 nM
U-251
  GI50: 1510 nM
U-251; read-out: pTGI (converted)
  TGI: 2820 nM
HOP-62
  GI50: 759 nM
HOP-62; read-out: pTGI (converted)
  TGI: 15500 nM
HCT-116
  GI50: 1550 nM
HCT-116; read-out: pTGI (converted)
  TGI: 2950 nM
SNB-19
  GI50: 1780 nM
SNB-19; read-out: pTGI (converted)
  TGI: 3720 nM
T47D
  GI50: 1780 nM
T47D; read-out: pTGI (converted)
  TGI: 3980 nM
CCRF-CEM [11]
  GI50: 2000 nM
CCRF-CEM [11]; read-out: pTGI (converted)
  TGI: 5620 nM
SK-MEL-5 [3]
  GI50: 1910 nM
  TGI: 10500 nM
SF-268
  GI50: 1860 nM
SF-268; read-out: pTGI (converted)
  TGI: 4470 nM
MCF7
  GI50: 1950 nM
MCF7; read-out: pTGI (converted)
  TGI: 4900 nM
IGROV-1
  GI50: 1580 nM
IGROV-1; read-out: pTGI (converted)
  TGI: 2880 nM
